Measurements taken from ChEMBL document CHEMBL1240362, “Intrapulmonary pharmacokinetics of S-013420, a novel bicyclolide antibacterial, in healthy Japanese subjects” (Antimicrob Agents Chemother, 2010).
In brackets after ≈: the same amount, converted by molar mass.

Key:
Homo sapiens [1] = assay: Toxicity in healthy human assessed as alveolar macrophage count in bronchoalveolar fluid at 400 mg, po administered as single dose after 10 hrs; details: in vivo
Homo sapiens [2] = assay: Toxicity in healthy human assessed as alveolar macrophage count in bronchoalveolar fluid at 400 mg, po administered as single dose after 24 hrs; details: in vivo
Moraxella catarrhalis = assay: Antimicrobial activity against Moraxella catarrhalis; format: functional
Homo sapiens [3] = assay: Toxicity in healthy human assessed as neutrophil count in bronchoalveolar fluid at […], po administered as single dose after 2 hrs; format: organism-based, Lung; set-up: route oral; details: in vivo
Outline: (§1)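 Healthy Japanese male never-smokers, aged 20 to 45 years with normal BMI, got one open-label oral 400 mg suspension dose. Four subjects per time group had one fiber-optic bronchoscopic BAL at the assigned post-dose time. The first aliquot was discarded and the last three were pooled. BAL fluid was held on ice and spun at 400 × g for 5 min at 4°C. Pellet cells were counted by hemocytometer, with a differential count on a stained cytocentrifuge preparation.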

[4] = Drug level in epithelial lining fluid of healthy human at […] administered as single dose after 2 hrs; format: ADME, organism-based; set-up: route oral; details: po, read-out: Drug uptake
Outline: (§2)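 Four healthy male volunteers per BAL time (2-24 h) after one oral 400 mg suspension dose. Single bronchoscopic lavage; first aliquot discarded, next three pooled. Supernatant separated at 400 × g, 5 min, 4°C, and drug assayed by LC/MS/MS. ELF level = CBAL × urea plasma/urea BAL, with urea corrected for blood contamination via RBC ratio. PK parameters are model-independent, based on the mean concentration at each time.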

[5] = Ratio of AUC (0 to 24 hrs) in plasma of healthy human to MIC90 for Haemophilus influenzae; format: functional
Homo sapiens [6] = assay: Toxicity in healthy human assessed as eosinophil count in bronchoalveolar fluid at 400 mg, po administered as single dose after 4 hrs; details: in vivo
[7] = Ratio of AUC (0 to 24 hrs) in plasma of healthy human to MIC90 for erythromycin-susceptible Staphylococcus aureus; format: functional
Homo sapiens [8] = assay: Toxicity in healthy human assessed as other cellular fractions in bronchoalveolar fluid at […], po administered as single dose after 24 hrs; format: organism-based, Lung; set-up: route oral; details: in vivo
Outline: as §1

[9] = Plasma concentration in healthy human at […], po after 10 hrs; format: ADME, organism-based; set-up: route oral
Outline: (§3)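 Healthy nonsmoking Japanese men, 20-45 y, given one oral 400 mg suspension dose. Blood drawn at 0-72 h, spun at 1,600 × g for 10 min at 4°C, plasma kept at −20°C. Drug measured by validated LC/MS/MS, linear 0.005-5 μg/ml. Values are mean ± SD, n = 28. Cmax, Tmax and t1/2,z are model-independent; AUC0-24 by trapezoidal method.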

[10] = Drug level in alveolar macrophages of healthy human at […], po administered as single dose after 4 hrs; format: ADME, organism-based, Macrophage; set-up: route oral; details: read-out: Drug uptake
Outline: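 One oral 400 mg suspension dose; four volunteers lavaged at each time (2-24 h). Cell pellet from the pooled 2nd-4th aspirates was counted (hemocytometer, stained cytospin differential). Drug in cell suspension measured by HPLC, divided by AM volume assuming 2.42 μl/10^6 cells. Cmax and Tmax are model-independent, based on mean concentrations at each time.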

Homo sapiens [11] = assay: Toxicity in healthy human assessed as eosinophil count in bronchoalveolar fluid at 400 mg, po administered as single dose after 6 hrs; details: in vivo
Homo sapiens [12] = assay: Toxicity in healthy human assessed as alveolar macrophage count in bronchoalveolar fluid at 400 mg, po administered as single dose after 8 hrs; details: in vivo
[13] = Plasma concentration in healthy human at […], po after 4 hrs; format: ADME, organism-based; set-up: route oral
Outline: as §3

[14] = Ratio of drug level in epithelial lining fluid to plasma in healthy human at […], po administered as single dose after 4 hrs; format: ADME, organism-based; set-up: route oral
Outline: (§4)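 For each subject, ELF or AM drug level after the single oral 400 mg dose is divided by the plasma level sampled at the BAL time (2-24 h). Ratios are summarized per four-subject group.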

[15] = Ratio of drug level in epithelial lining fluid to plasma in healthy human at 400 mg, po administered as single dose after 10 hrs
[16] = Drug level in epithelial lining fluid of healthy human at […], po administered as single dose after 8 hrs; format: ADME, organism-based; set-up: route oral; details: read-out: Drug uptake
Outline: as §2

[17] = Ratio of drug level in epithelial lining fluid to plasma in healthy human at 400 mg, po administered as single dose after 12 hrs
Homo sapiens [18] = assay: Toxicity in healthy human assessed as neutrophil count in bronchoalveolar fluid at […], po administered as single dose after 8 hrs; format: organism-based, Lung; set-up: route oral; details: in vivo
Outline: as §1

[19] = Ratio of drug level in epithelial lining fluid to plasma in healthy human at […] administered as single dose after 8 hrs; format: ADME, organism-based; set-up: route oral; details: po
Outline: as §4

Homo sapiens [20] = assay: Toxicity in healthy human assessed as lymphocytes count in bronchoalveolar fluid at […], po administered as single dose after 24 hrs; format: organism-based, Lung; set-up: route oral; details: in vivo
Outline: as §1

MIC90 (Moraxella catarrhalis): 0.5 µg/mL (≈ 0.595 µM) | concentration at 2 h [4]: 16700 ng/mL | concentration at 10 h [9]: 429 ng/mL | concentration at 4 h [10]: 116000 ng/mL | concentration at 4 h [13]: 575 ng/mL | Kp at 4 h [14]: 24.8 | Kp at 10 h [15]: 23.2 | concentration at 8 h [16]: 11400 ng/mL | Kp at 12 h [17]: 13.8 | Kp at 8 h [19]: 25.9
Structure (SMILES): CC[C@H]1OC(=O)[C@H](C)C(=O)[C@H](C)[C@@H](O[C@@H]2O[C@H](C)C[C@H](N(C)C)[C@H]2O)[C@@]2(C)C[C@@H](C)/C(=N\C(C)=O)[C@H](C)[C@@H](OC/C(=N\OCc3ccc(-n4cccn4)nc3)CO2)[C@]1(C)O [MODITHROMYCIN]
Activity (Homo sapiens [1]): 85.8% | Activity (Homo sapiens [2]): 89.3% | Activity (Homo sapiens [3]): 0% | RatioAUC/MIC [5]: 1.3 | Activity (Homo sapiens [6]): 0.1% | RatioAUC/MIC [7]: 41.8 | Activity (Homo sapiens [8]): 0% | Activity (Homo sapiens [11]): 0% | Activity (Homo sapiens [12]): 90.4% | Activity (Homo sapiens [18]): 0.1% | Activity (Homo sapiens [20]): 10.8%
